Results of several laboratories.
Compare with care: the assays were run in different laboratories.
Read-out: cell growth or viability

| SMILES | cell line | test | setting | measurement | result |
| --- | --- | --- | --- | --- | --- |
| O=C(C=Cc1ccc(F)cc1)Nc1cc(-c2ccnc(N3CCC(O)CC3)c2)ccn1 | A549 | MTT | 5 µM | inhibition | 65.9% |
| Cc1nc(NC(=O)N2CCC[C@H]2C(N)=O)sc1-c1ccnc(C(C)(C)C(F)(F)F)c1 | A549 | MTT |  | IC50 | 11.1 µM |
| COc1cccc2c1C(=O)c1c(O)c3c(c(O)c1C2=O)C[C@@](O)(C(=O)CO)C[C@@H]3O[C@H]1C[C@H](N)[C@H](O)[C@H](C)O1 | A549 | MTT | 50 µg/mL, 48 h, serum-free | viability | 20.2% |
| CCc1c(C)c2ccc(OCC(=O)NNC(=S)Nc3ccccc3)c(C)c2oc1=O | PC-3 | MTT | 125 µg/mL | viability | 4.76% |
| C=CC(=O)NC1CCN(c2ncc3ncnc(Nc4ccc(Oc5ccc6c(c5)ncn6C)c(C)c4)c3n2)CC1 | A549 |  |  | EC50 | 6.34 µM |
| Cc1ccc(-c2cc(-c3ccc(Cl)c(F)c3)c3c(=O)[nH]c(=O)[nH]c3n2)cc1 | PC-3 | MTT | 48 h | IC50 | 21.2 µM |
| Cc1nc(Nc2ccc3c(c2)CC(=O)N3)c2ccccc2n1 | A549 | MTT |  | IC50 | 28.5 µM |
| O=C(O)c1ccc2c(c1)nc(Nc1cccc(Cl)c1)c1ccncc12 | NCI-H522 | resazurin | 48 h | IC50 | 9.3 µM |
| O=C(C=Cc1ccccc1)Nc1cccc(-c2ccnc(N3CCC(CO)CC3)c2)c1 | A549 | MTT | 5 µM | inhibition | 59.1% |
| CCc1c(C)c2ccc(OCc3nnc(S)n3N)c(C)c2oc1=O | PC-3 | MTT | 125 µg/mL | viability | 11.3% |
| Cc1cc(NC(=O)C=Cc2ccccc2)cc(-c2ccnc(N3CCC(CO)CC3)c2)c1 | A549 | MTT | 5 µM | inhibition | 54.3% |
| COc1ccc(-c2cc(-c3ccc(OC)cc3)c3c(=O)[nH]c(=O)[nH]c3n2)cc1 | PC-3 | MTT | 48 h | IC50 | 12.3 µM |
| COc1cc2ncnc(Nc3ccc4c(c3)/C(=C/c3ccccc3)C(=O)N4)c2cc1OC | A549 | MTT |  | IC50 | 17.1 µM |
| C=CCOc1ccc2c(C)c(CC)c(=O)oc2c1C | PC-3 | MTT | 500 µg/mL | viability | 7.08% |
| O=C(/C=C/c1cccc(F)c1)Nc1cc(-c2ccnc(N3CCC(O)CC3)c2)ccn1 | A549 | MTT | 5 µM | inhibition | 62.4% |
| COc1ccc(-c2cc(-c3ccc(Br)cc3)c3c(=O)[nH]c(=O)[nH]c3n2)cc1 | PC-3 | MTT | 48 h | IC50 | 15.9 µM |
| CC(C)C[C@@H]1NC(=O)[C@@H](N(C)C(=O)[C@H](CC2CCC2)NC(=O)[C@@H]2C[C@@H](F)CN2C(=O)C2(C(F)(F)F)CC(F)(F)C2)CCCCNC(=O)C2(CC2)NC(=O)[C@H](Cc2cc(Cl)ccc2Cl)N(C)C1=O | NCI-H1048 | MTT | 5 days | GI50 | 0.032 µM |
| CCc1c(C)c2ccc(OCC(=O)NN=Cc3ccc([N+](=O)[O-])cc3)cc2oc1=O | PC-3 | MTT | 500 µg/mL | viability | 5.32% |
| Cc1cccc(/C=C/C(=O)Nc2cc(-c3ccnc(N4CCC(O)CC4)c3)ccn2)c1 | A549 | MTT | 5 µM | inhibition | 74.5% |
| Cc1c(Cc2ccccc2)c(=O)oc2c(C)c(OCC(=O)NN=Cc3ccccc3)ccc12 | PC-3 | MTT | 31.25 µg/mL | viability | 42.1% |
| Cc1nc(Nc2ccc3c(c2)/C(=C/c2ccccc2C)C(=O)N3C)c2ccccc2n1 | A549 | MTT |  | IC50 | 21.6 µM |
| Cc1c(Cc2ccccc2)c(=O)oc2c(C)c(OCC(=O)NN=Cc3ccc(Cl)cc3)ccc12 | PC-3 | MTT | 31.25 µg/mL | viability | 61.2% |
| O=C(CCc1ccccc1)Nc1cc(-c2ccnc(N3CCC(O)CC3)c2)ccn1 | A549 | MTT | 5 µM | inhibition | 65.7% |
| CCNC(=S)NNC(=O)COc1ccc2c(C)c(CC)c(=O)oc2c1C | PC-3 | MTT | 31.25 µg/mL | viability | 99% |
| O=C(C=Cc1ccccc1)Nc1cc(-c2ccnc(N3CCOCC3)c2)ccn1 | A549 | MTT | 5 µM | inhibition | 76.7% |
| CC(=NNC(=O)COc1ccc2c(C)c(Cc3ccccc3)c(=O)oc2c1C)c1ccc(Br)cc1 | PC-3 | MTT | 500 µg/mL | viability | 2.33% |
| Cc1cccc(/C=C/C(=O)Nc2cccc(-c3ccnc(N4CCC(O)CC4)c3)c2)c1 | A549 | MTT | 5 µM | inhibition | 54.8% |
